Results: ChEMBL document CHEMBL1133693, “Peptide and peptide mimetic inhibitors of antigen presentation by HLA-DR class II MHC molecules. Design, structure-activity relationships, and X-ray crystal structures” (J Med Chem, 2000)
Starred links: 1 amine or outer side, 2 acyl side, 3 side chain; linkers in the order of their positions; H or OH if unused. Non-standard residues stand in square brackets, D forms with d. Residues, ends and D or L forms follow the SMILES beside them. ξ: configuration not given here. Haic = O=C1[C@@H](N[*:1])CCc2cccc3c2N1[C@H](C(=O)[*:2])C3; X1 = O=C([C@@H]1C(c2ccccc2)CCN1[*:1])[*:2]; NMePhg = CN[C@H](C(=O)O)c1ccccc1; Tic = O=C(O)[C@@H]1Cc2ccccc2CN1; Cha = N[C@@H](CC1CCCCC1)C(=O)O; NMeL = CN[C@@H](CC(C)C)C(=O)O; ξTle = CC(C)(C)C(N)C(=O)O; NMeA = CN[C@@H](C)C(=O)O; ξNMeA = CNC(C)C(=O)O

Experiments:
[1] = Mean relative potency is the ratio of potencies of 'Ac-(Cha)RAMASL-NH2' and compound, to inhibit MHC class II DRB1*0401
Method in brief: (§1)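 Scintillation proximity competition assay. Test compounds competed against the radioligand, and bound counts were read by scintillation. Ac-(Cha)RAMASL-NH2 was run as standard competitor in every run. Potency is the ratio of standard IC50 to compound IC50.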

T-cell [2] = assay: T-cell inhibitory potency relative to the IC50 of a(Cha)AAAKTAAAAa-NH2 MHC class II DRB1*0101; format: functional, Homo sapiens
Cathepsin B (Bos taurus) = Cathepsin B (Bos taurus) (UniProt P07688); assay: Percent of original compound remaining with cathepsin B after incubation for 4 hrs was determined by HPLC
[3] = Mean relative potency is the ratio of potencies of 'Ac-(Cha)RAMASL-NH2' and compound, to inhibit MHC class II DRB1*0101; method in brief: as §1
T-cell [4] = assay: T-cell inhibitory potency relative to the IC50 of a(Cha)AAAKTAAAAa-NH2 in MHC class II DRB1*0401; format: functional, Homo sapiens
T-cell [5] = assay: T-cell inhibitory potency relative to the IC50 of a(Cha)AAAKTAAAAa-NH2 iMHC class II DRB1*0101; format: functional, Homo sapiens
[6] = Mean relative potency is the ratio of potencies of 'Ac-(Cha)RAMASL-NH2' and compound to inhibit MHC class II DRB1*0101; method in brief: as §1
[7] = Mean relative potency is the ratio of potencies of 'Ac-(Cha)RAMASL-NH2' and compound to inhibit MHC class II DRB1*0401; method in brief: as §1
[8] = Degradation half-time was evaluated; format: ADME
Method in brief: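 Each test peptide at 1.0 mg/mL in pH 6.0 phosphate buffer (88 mM KH2PO4, 12 mM Na2HPO4, 1.33 mM EDTA, 2.0 mM cysteine, internal standard) was prewarmed to 32 °C. Cathepsin B was preactivated 5 min at 37 °C and added at 0.3 U per micromole of compound. Half-time from ln(A0 − A) vs time, t1/2 = 0.693/k.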

[9] = Mean relative potency is the ratio of potencies of 'Ac-(Cha)RAMASL-NH2' and compound, to inhibit MHC class II DRB1*0404; method in brief: as §1

SMILES	Mean relative potency [1]	T-cell inhibition (T-cell [2])	% remaining (Cathepsin B (Bos taurus)) [%]	Mean relative potency [3]	T-cell inhibition (T-cell [4])	T-cell inhibition (T-cell [5])	Mean relative potency [6]	Mean relative potency [7]	half-life [8] [min]	Mean relative potency [9]
CSCC[C@@H](NC(=O)[C@H]1Cc2ccccc2CN1C(=O)[C@H](CCCN=C(N)N)NC(=O)[C@H](CC1CCCCC1)NC(C)=O)C(=O)N1CCC(c2ccccc2)[C@@H]1C(=O)N[C@@H](CO)C(=O)N(C)[C@@H](CC(C)C)C(N)=O (some centres not stated)	0.22	2.5	116	0.49	2.7	–	–	–	–	–
CSCC[C@@H](NC(=O)[C@H]1Cc2ccccc2CN1C(=O)[C@H](CCCN=C(N)N)NC(=O)[C@H](CC1CCCCC1)NC(C)=O)C(=O)N1CCC(c2ccccc2)[C@@H]1C(=O)N[C@@H](CO)C(=O)N(C)[C@@H](C)C(N)=O (some centres not stated)	–	–	98	–	4.6	6.9	0.84	0.63	–	–
CSCC[C@H](NC(=O)[C@H](C)NC(=O)[C@H](CCCN=C(N)N)NC(=O)[C@H](CC1CCCCC1)NC(C)=O)C(=O)N[C@@H](C)C(=O)N[C@@H](CO)C(=O)N(C)[C@@H](CC(C)C)C(N)=O	–	–	–	–	–	–	–	–	4.6	–
CC(=O)N[C@@H](CC1CCCCC1)C(=O)N[C@@H](CCCN=C(N)N)C(=O)N[C@@H](C)C(N)=O	0	–	–	0	–	–	–	–	–	0
CSCCC(NC(=O)[C@H]1Cc2ccccc2CN1C(=O)[C@H](CCCN=C(N)N)NC(=O)[C@H](CC1CCCCC1)NC(C)=O)C(=O)N(C)[C@@H](C)C(=O)N[C@@H](CO)C(=O)N(C)[C@@H](C)C(N)=O (some centres not stated)	–	–	99	–	–	–	0.89	1.05	–	–
CSCC[C@@H](NC(=O)[C@@H](c1ccccc1)N(C)C(=O)[C@H](CCCN=C(N)N)NC(=O)[C@H](CC1CCCCC1)NC(C)=O)C(=O)N(C)[C@@H](C)C(=O)N[C@@H](CO)C(=O)N[C@H](C(N)=O)C(C)(C)C	–	–	43	–	–	–	1.64	1.27	–	–
CSCC[C@@H](NC(=O)[C@@H](c1ccccc1)N(C)C(=O)[C@H](CCCN=C(N)N)NC(=O)[C@H](CC1CCCCC1)NC(C)=O)C(=O)N[C@@H](C)C(=O)N[C@@H](CO)C(=O)N[C@H](C(N)=O)C(C)(C)C	–	–	93	–	–	–	1.15	2.02	–	–
CSCC[C@@H](NC(=O)[C@H](NC(=O)[C@H](CCCN=C(N)N)NC(=O)[C@H](CC1CCCCC1)NC(C)=O)C(C)(C)C)C(=O)N(C)[C@@H](C)C(=O)N[C@@H](CO)C(=O)N[C@H](C(N)=O)C(C)(C)C	–	–	97	–	–	–	0.29	0.38	–	–
CSCC[C@H](NC(=O)[C@H](C)NC(=O)[C@H](CCCN=C(N)N)NC(=O)[C@H](CC1CCCCC1)NC(C)=O)C(=O)N[C@H](C)C(=O)N[C@@H](CO)C(N)=O	1.14	–	–	0.34	–	–	–	–	–	0.32
CSCC[C@H](NC(=O)[C@H](C)NC(=O)[C@H](CCCN=C(N)N)NC(=O)[C@H](CC1CCCCC1)NC(C)=O)C(=O)N[C@H](C)C(N)=O	0.07	–	–	0.25	–	–	–	–	–	0.03
CSCC[C@H](NC(=O)[C@H](C)NC(=O)[C@H](CCCN=C(N)N)NC(=O)[C@H](CC1CCCCC1)NC(C)=O)C(N)=O (Ac-[Cha]RAM-NH2)	0.01	–	–	0.05	–	–	–	–	–	0.005
CSCC[C@H](NC(=O)[C@H](C)NC(=O)[C@H](CCCN=C(N)N)NC(=O)[C@H](CC1CCCCC1)NC(C)=O)C(=O)N[C@@H](C)C(=O)N[C@@H](CO)C(=O)N[C@@H](CC(C)C)C(N)=O (Ac-[Cha]RAMASL-NH2)	1	–	0	1	0	0.12	–	–	3	1
CSCC[C@H](NC(=O)[C@H](C)NC(=O)[C@H](CCCN=C(N)N)NC(=O)[C@H](CC1CCCCC1)NC(C)=O)C(=O)N(C)[C@@H](C)C(=O)N[C@@H](CO)C(=O)N[C@@H](CC(C)C)C(N)=O (Ac-[Cha]RAM[NMeA]SL-NH2)	0.6	–	0	1.22	–	–	–	–	7.3	–
CSCC[C@H](NC(=O)[C@H](C)NC(=O)[C@H](CCCN=C(N)N)NC(=O)[C@H](CC1CCCCC1)NC(C)=O)C(=O)N(C)[C@@H](C)C(=O)N[C@@H](CO)C(=O)N(C)[C@@H](CC(C)C)C(N)=O (Ac-[Cha]RAM[NMeA]S[NMeL]-NH2)	–	–	0	–	–	–	–	–	4.8	–
CSCC[C@H](NC(=O)[C@H](C)N(C)C(=O)[C@H](CCCN=C(N)N)NC(=O)[C@H](CC1CCCCC1)NC(C)=O)C(=O)N(C)[C@@H](C)C(=O)N[C@@H](CO)C(=O)N(C)[C@@H](CC(C)C)C(N)=O (Ac-[Cha]R[NMeA]M[NMeA]S[NMeL]-NH2)	–	–	99	–	–	–	–	–	10700	–
CSCC[C@H](NC(=O)[C@H](C)N(C)C(=O)[C@H](CCCN=C(N)N)NC(=O)[C@H](CC1CCCCC1)NC(C)=O)C(=O)N1CCC(c2ccccc2)[C@H]1C(=O)N[C@@H](CO)C(=O)N(C)[C@@H](C)C(N)=O (some centres not stated) (Ac-[Cha]R[NMeA]M[X1]S[NMeA]-NH2)	–	–	–	–	1.2	3.7	–	–	–	–
CC(=O)N[C@@H](CC1CCCCC1)C(=O)N[C@@H](CCCN=C(N)N)C(=O)N(C)[C@@H](C)C(=O)N[C@H]1CCc2cccc3c2N(C1=O)[C@H](C(=O)N[C@@H](CO)C(=O)N(C)[C@@H](CC(C)C)C(N)=O)C3 (Ac-[Cha]R[NMeA][Haic]S[NMeL]-NH2)	–	–	106	–	2.32	<0.04	0.03	0.18	–	–
CC(=O)N[C@@H](CC1CCCCC1)C(=O)N[C@@H](CCCN=C(N)N)C(=O)N(C)[C@H](C(=O)N[C@H]1CCc2cccc3c2N(C1=O)[C@H](C(=O)N[C@@H](CO)C(=O)N(C)[C@@H](CC(C)C)C(N)=O)C3)c1ccccc1 (Ac-[Cha]R[NMePhg][Haic]S[NMeL]-NH2)	–	–	95	–	1	0.1	0.01	0.11	–	–
CC(=O)N[C@@H](CC1CCCCC1)C(=O)N[C@@H](CCCN=C(N)N)C(=O)N(C)[C@H](C(=O)N[C@H]1CCc2cccc3c2N(C1=O)[C@H](C(=O)N[C@@H](CO)C(=O)N(C)C(C)C(N)=O)C3)c1ccccc1 (some centres not stated) (Ac-[Cha]R[NMePhg][Haic]S[ξNMeA]-NH2)	–	–	141	–	4.6	<0.2	0.01	0.37	–	–
CC(=O)N[C@@H](CC1CCCCC1)C(=O)N[C@@H](CCCN=C(N)N)C(=O)N(C)[C@H](C(=O)N[C@H]1CCc2cccc3c2N(C1=O)[C@H](C(=O)N[C@@H](CO)C(=O)NC(C(N)=O)C(C)(C)C)C3)c1ccccc1 (some centres not stated) (Ac-[Cha]R[NMePhg][Haic]S[ξTle]-NH2)	–	–	126	–	3	2.3	0.06	0.23	–	–
CC(=O)N[C@@H](CC1CCCCC1)C(=O)N[C@@H](CCCN=C(N)N)C(=O)N1Cc2ccccc2C[C@H]1C(=O)N[C@H]1CCc2cccc3c2N(C1=O)[C@H](C(=O)N[C@@H](CO)C(=O)N(C)[C@@H](C)C(N)=O)C3 (Ac-[Cha]R[Tic][Haic]S[NMeA]-NH2)	–	–	109	–	0.7	0.2	0.12	0.27	–	–
